Results taken from ChEMBL document CHEMBL1124192, “Cyclopentenylcytosine. A carbocyclic nucleoside with antitumor and antiviral properties” (J Med Chem, 1988).
Converted amounts (≈) assume the structure as drawn.

Assays:
Vaccinia virus [1] = assay: Dose of compound required to inhibit the vaccinia lederle CA virus induced cytopathogenic effects; assay type: functional; conditions: Orthopoxvirus vaccinia; read-out: ID50 (the source's name)
Method in brief: (§1)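 Southern Research CPE inhibition test in Vero host cells. Confluent monolayers in 96-well plates received drug (minimum seven concentrations, cytotoxic to noncytotoxic) plus virus at 32 CCID50 per 0.1 mL, in triplicate, with cell, virus and drug-cytotoxicity controls. Incubated at 37 °C, 2% CO2. CPE scored microscopically at 3–4 days. VR = 0.1 × sum of CE-grade differences from virus control, halved for partially cytotoxic wells.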

Vaccinia virus [2] = assay: Degree of inhibition of virus-induced cytopathogenic effect and the degree of cytotoxicity produced by compound against vaccinia lederle CA virus; assay type: functional, Orthopoxvirus vaccinia; method in brief: as §1

Compound `Nc1ncnc2c1ncn2[C@@H]1O[C@H](CO)[C@@H](O)[C@@H]1O` [VIDARABINE] has an IC50 (Vaccinia virus [1]) of 9.8 µg/mL (≈ 36.7 µM) and a Virus rating (Vaccinia virus [2]) of 3.1.
